“Also recorded” adds a separate entry of the source.
How the values were obtained:
[1] = Urinary excretion after single oral doses of BI 409306; format: in vivo, human; settings: for fe0–4: urine 0 h to 4 h, geometric mean (gCV%)
Outline: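 Drug amounts were measured by HPLC-MS/MS, giving amounts and fractions excreted per interval. Dose proportionality of Ae0–4 was tested by linear regression in EMs and by a mixed-effects linear model in PMs, with a 95% CI on the slope.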

[2] = preclinical studies; cited from earlier work
[3] = system: rat hippocampal slices; settings: cited from earlier work
[4] = system: healthy male subjects; assay: Safety and tolerability; format: in vivo, human
Outline: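 Randomized, double-blind, placebo-controlled single-dose escalation, 3:1 active:placebo (six and two per group). Males 21–50 y, BMI 18.5–29.9 kg m−2, CYP2C19 EMs or PMs, dosed four per day ≥1 h apart, ≥5 days between levels. Monitored AEs, laboratory tests, physical exam, vital signs, cardiac monitoring, 12-lead ECG and 16-item Bond–Lader 100 mm mood VAS. Investigators rated tolerability on a four-point scale. Descriptive statistics.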

[5] = Plasma pharmacokinetics after single rising oral doses of BI 409306; format: in vivo, human; settings: for AUC0–∞ ratio of tablet to solution: EM; for Cl F^−1: geometric mean (gCV%)
Outline: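 Healthy males (21–50 y), CYP2C19-genotyped as homozygous EMs or PMs, given single oral doses after a ≥10 h fast: solution 0.5–5 mg, tablets 10–350 mg; PMs given 10 mg, then 100 mg tablet. Tablet/solution crossover at 5 and 50 mg. Plasma sampled −2 h to 24 h (48, 72 h if ≥10 mg). HPLC-MS/MS with isotope-labelled internal standard. Noncompartmental analysis; log-scale ANOVA for formulation and genotype.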

[6] = system: patients with mild-to-moderate probable AD; settings: cited from earlier work
[7] = single oral dose 2 mg sol EM (n = 6)
[8] = single oral dose 5 mg sol EM (n = 6)
[9] = single oral dose 5 mg tab EM (n = 6)
[10] = single oral dose 10 mg tab EM (n = 6)
[11] = single oral dose 10 mg tab PM (n = 6)
[12] = single oral dose 50 mg sol EM (n = 8)
[13] = single oral dose 50 mg tab EM (n = 6)
[14] = single oral dose 100 mg tab EM (n = 5)
[15] = single oral dose 100 mg tab PM (n = 6)
[16] = single oral dose 200 mg tab EM (n = 6)
[17] = single oral dose 350 mg tab EM (n = 6)
[18] = after administration of 50 mg tablets
[19] = dose levels of 10 mg and 100 mg

Compound: O=c1[nH]c(Cc2ccccn2)nc2c1cnn2C1CCOCC1 [BI 409306]
- urinary excretion of BI 409306 ([1]; CYP2C19 EMs): < 2 % of the dose
- dose proportionality exponent β of the power model for Ae0–4 ([1]; CYP2C19 EMs, entire dose range, 95% CI: 0.98, 1.12): 1.05
- urinary excretion of BI 409306 ([1]; CYP2C19 PMs): up to 2.68 % of the dose
- fe0–4 [1, 7]: 0.483 (46.5) %
- fe0–4 [1, 8]: 0.583 (26.0) %
- fe0–4 [1, 9]: 0.611 (24.2) %
- fe0–4 [1, 10]: 0.461 (60.2) %
- fe0–4 [1, 11]: 1.30 (14.3) %
- fe0–4 [1, 12]: 0.594 (48.1) %
- fe0–4 [1, 13]: 0.523 (56.9) %
- fe0–4 [1, 14]: 0.597 (53.0) %
- fe0–4 [1, 15]: 1.78 (23.3) %
- fe0–4 [1, 16]: 0.676 (48.8) %
- fe0–4 [1, 17]: 0.786 (24.0) %
- memory performance [2]: improved memory performance
- synaptic plasticity (LTP) [3]: enhancement of LTP
- AE: Dizziness ([4]; 2 mg sol EM (n = 6)): 1 (16.7) n (%)
- AE: Gastrointestinal disorders ([4]; 2 mg sol EM (n = 6)): 1 (16.7) n (%)
- AE: Headache ([4]; 2 mg sol EM (n = 6)): 1 (16.7) n (%)
- AE: Nausea ([4]; 2 mg sol EM (n = 6)): 1 (16.7) n (%)
- AE: Nervous system disorders ([4]; 2 mg sol EM (n = 6)): 2 (33.3) n (%)
- AE: Headache ([4]; 5 mg tab EM (n = 6)): 1 (16.7) n (%)
- AE: Nervous system disorders ([4]; 5 mg tab EM (n = 6)): 1 (16.7) n (%)
- AE: Diarrhoea ([4]; 10 mg tab PM (n = 6)): 1 (16.7) n (%)
- AE: Gastrointestinal disorders ([4]; 10 mg tab PM (n = 6)): 1 (16.7) n (%)
- AE: Headache ([4]; 10 mg tab PM (n = 6)): 2 (33.3) n (%)
- AE: Nervous system disorders ([4]; 10 mg tab PM (n = 6)): 2 (33.3) n (%)
- AE: Cardiac disorders ([4]; 50 mg tab EM (n = 6)): 1 (16.7) n (%)
- AE: Extrasystoles ([4]; 50 mg tab EM (n = 6)): 1 (16.7) n (%)
- AE: Palpitations ([4]; 50 mg tab EM (n = 6)): 1 (16.7) n (%)
- AE: Chromatopsia ([4]; 100 mg tab PM (n = 6)): 1 (16.7) n (%)
- AE: Eye disorders ([4]; 100 mg tab PM (n = 6)): 2 (33.3) n (%)
- AE: Headache ([4]; 100 mg tab PM (n = 6)): 2 (33.3) n (%)
- AE: Nervous system disorders ([4]; 100 mg tab PM (n = 6)): 2 (33.3) n (%)
- AE: Photopsia ([4]; 100 mg tab PM (n = 6)): 1 (16.7) n (%)
- AE: Presyncope ([4]; 100 mg tab PM (n = 6)): 1 (16.7) n (%)
- AE: Headache ([4]; 200 mg tab EM (n = 6)): 1 (16.7) n (%)
- AE: Nervous system disorders ([4]; 200 mg tab EM (n = 6)): 2 (33.3) n (%)
- AE: Photophobia ([4]; 200 mg tab EM (n = 6)): 1 (16.7) n (%)
- AE: Photopsia ([4]; 200 mg tab EM (n = 6)): 2 (33.3) n (%)
- AE: Somnolence ([4]; 200 mg tab EM (n = 6)): 1 (16.7) n (%)
- AE: Blurred vision ([4]; 350 mg tab EM (n = 6)): 1 (16.7) n (%)
- AE: Cardiac disorders ([4]; 350 mg tab EM (n = 6)): 1 (16.7) n (%)
- AE: Chromatopsia ([4]; 350 mg tab EM (n = 6)): 1 (16.7) n (%)
- AE: Dry mouth ([4]; 350 mg tab EM (n = 6)): 1 (16.7) n (%)
- AE: Gastrointestinal disorders ([4]; 350 mg tab EM (n = 6)): 2 (33.3) n (%)
- AE: Nausea ([4]; 350 mg tab EM (n = 6)): 1 (16.7) n (%)
- AE: Nervous system disorders ([4]; 350 mg tab EM (n = 6)): 1 (16.7) n (%)
- AE: Photophobia ([4]; 350 mg tab EM (n = 6)): 1 (16.7) n (%)
- AE: Photopsia ([4]; 350 mg tab EM (n = 6)): 2 (33.3) n (%)
- AE: Sinus tachycardia ([4]; 350 mg tab EM (n = 6)): 1 (16.7) n (%)
- AE: Somnolence ([4]; 350 mg tab EM (n = 6)): 1 (16.7) n (%)
- dose up to which generally safe and well tolerated ([4]; CYP2C19 EM healthy male subjects): up to 350 mg
- subjects with headache ([4]; CYP2C19 EMs treated with BI 409306, all dose groups): three
- subjects with photophobia/increased sensitivity to light ([4]; CYP2C19 EMs, all dose groups): three
- subjects with photopsia/flashing lights ([4]; CYP2C19 EMs, all dose groups): five
- dose up to which generally safe and well tolerated ([4]; CYP2C19 PM healthy male subjects): up to 100 mg
- subjects with headache ([4]; CYP2C19 PMs treated with BI 409306 (10 mg and 100 mg)): four
- intensity of AEs ([4]; all AEs): mild to moderate
- B&L VAS scores: effects on mood, vigilance or stress levels ([4]; data not shown): no clinically relevant effects; also recorded: did not reveal any clinically relevant effects
- abnormalities in laboratory results, ECG findings or vital signs ([4]; exception: one episode of transient sinus tachycardia): No relevant abnormalities
- overall safety and tolerability ([4]; healthy male subjects, single rising doses): generally safe and well tolerated
- onset of nervous system and eye disorder AEs after administration ([4]; most frequently reported AEs): 20 to 30 min
- time within which AEs mostly resolved ([4]; nervous system and eye disorders): 1 to 2 h
- serious AEs ([4]; single doses 0.5–350 mg, EMs and PMs): No serious AEs occurred; also recorded: No serious AEs were reported
- highest (maximum) tolerated dose ([4]; single oral dose, CYP2C19 EMs): 350 mg
- AUC0–∞ ratio of tablet to solution ([5]; 5 mg dose, 90% CI: 87.6%, 111%): 98.5%
- ratio (CYP2C19 PM to EM) of Cmax ([5]; 10 mg dose, 90% CI: 125%, 401%): 224%
- ratio (CYP2C19 PM to EM) of AUC0–∞ ([5]; 10 mg dose, 90% CI: 291%, 843%): 496%
- AUC0–∞ ratio of tablet to solution ([5]; 50 mg dose, 90% CI: 59.6%, 119%): 84.2%
- ratio (CYP2C19 PM to EM) of Cmax ([5]; 100 mg dose, 90% CI: 124%, 421%): 228%
- ratio (CYP2C19 PM to EM) of AUC0–∞ ([5]; 100 mg dose, 90% CI: 254%, 677%): 415%
- reduction of gMean AUC, tablet versus oral solution [5, 18]: approximately 16%
- reduction of gMean Cmax, tablet versus oral solution [5, 18]: approximately 20%
- time following dose within which BI 409306 was eliminated ([5]; all DGs): ≤ 24 h
- AUC0–∞ in CYP2C19 PMs compared with EMs [5, 19]: 4.1–5.0 fold
- Cmax in CYP2C19 PMs compared with EMs [5, 19]: 2.2–2.3 fold
- Cl F^−1 ([5]; single oral dose 0.5 mg sol EM (n = 6)): 6770 (50.4) ml min^−1
- Cl F^−1 [5, 7]: 5130 (41.3) ml min^−1
- Cl F^−1 [5, 8]: 3490 (27.0) ml min^−1
- Cl F^−1 [5, 9]: 3540 (32.2) ml min^−1
- Cl F^−1 [5, 10]: 5580 (69.8) ml min^−1
- Cl F^−1 [5, 11]: 1120 (35.5) ml min^−1
- Cl F^−1 ([5]; single oral dose 25 mg tab EM (n = 6)): 3810 (49.4) ml min^−1
- Cl F^−1 [5, 12]: 4130 (42.9) ml min^−1
- Cl F^−1 [5, 13]: 4970 (82.0) ml min^−1
- Cl F^−1 [5, 14]: 3660 (68.5) ml min^−1
- Cl F^−1 [5, 15]: 882 (21.4) ml min^−1
- Cl F^−1 [5, 16]: 2730 (44.4) ml min^−1
- Cl F^−1 [5, 17]: 2350 (17.1) ml min^−1

Compound: C[C@@H]1CN(Cc2ncccn2)C[C@H]1c1nc2c(cnn2C2CCOCC2)c(=O)[nH]1 [PF‐04447943, 6‐[(3S,4S)‐4‐methyl‐1‐(pyrimidin‐2‐ylmethyl)pyrrolidin‐3‐yl]‐1‐(tetrahydro‐2H‐pyran‐4‐yl)‐1,5‐dihydro‐4H‐pyrazolo[3,4‐d]pyrimidin‐4‐one]
- incidence of severe AEs [6]: comparable to that with placebo

From paper PMC5061793 (British Journal of Clinical Pharmacology, 2016)
